This is an account of results in ChEMBL document CHEMBL4665785 (J Med Chem, 2020).

Series [1] concerns the target T1, Cathepsin S (Homo sapiens, UniProt P25774). Briefly: Inhibition of recombinant human Cathepsin S expressed in baculovirus infected insect cells using Z-VVR-AMC as substrate preincubated for 15 mins followed by substrate addition and measured after 10 mins by fluorescence assay.
Series [2] in a line: Permeability across apical to basal side in human Caco-2 cells at 1 uM measured up to 120 min by LC-MS analysis. The class given is ADME, cell-based. As to conditions: time <= 120, dose 1 µM, read-out: permeability. In general terms: Caco-2 cells form a polarised layer with tight junctions and transporters.
For series [3], the target named is T1, Cathepsin S. Briefly: Inhibition of Cathepsin S in human Raji cells assessed as increase in Lip10 accumulation after 24 hrs by SDS-PAGE analysis. It counts as cell-based. In outline:
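Human Raji cells, an antigen-presenting B-lymphocyte line, used for the target-engagement read-out. Inhibition is scored as intracellular accumulation of the CatS substrate Lip10, the invariant-chain-derived propeptide.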

Series [4] concerns the target Procathepsin L (Homo sapiens) (UniProt P07711). Briefly: Inhibition of human liver Cathepsin L using Z-VVR-AMC as substrate at 10 uM preincubated for 15 mins followed by substrate addition and measured after 10 mins by fluorescence assay relative to control. The settings on record: time 25.0 min.
Series [5] is filed under the species Homo sapiens. Briefly: Selectivity ratio of inhibition of human liver Cathepsin B to inhibition of recombinant human Cathepsin S.
Series [6] addresses T2, Cathepsin K (Homo sapiens) (UniProt P43235).
T2 sequence (whole entry): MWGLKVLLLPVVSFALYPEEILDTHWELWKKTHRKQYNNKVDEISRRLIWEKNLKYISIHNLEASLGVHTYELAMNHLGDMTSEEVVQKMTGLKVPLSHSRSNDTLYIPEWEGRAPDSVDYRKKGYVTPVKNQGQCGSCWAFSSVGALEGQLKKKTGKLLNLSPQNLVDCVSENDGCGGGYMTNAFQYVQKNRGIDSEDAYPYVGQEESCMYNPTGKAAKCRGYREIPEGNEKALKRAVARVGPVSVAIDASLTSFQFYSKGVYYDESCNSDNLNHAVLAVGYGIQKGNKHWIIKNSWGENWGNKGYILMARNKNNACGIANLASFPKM
Put plainly: Inhibition of recombinant human Cathepsin K expressed in baculovirus infected insect cells using Z-FR-AMC as substrate at 10 uM preincubated for 15 mins followed by substrate addition and measured after 10 mins by fluorescence assay relative to control. The settings on record: time 25.0 min.

Series [7] addresses Cathepsin B (Homo sapiens) (UniProt P07858). Briefly: Inhibition of human liver Cathepsin B using Z-VVR-AMC as substrate at 10 uM preincubated for 15 mins followed by substrate addition and measured after 10 mins by fluorescence assay relative to control. The settings on record: time 25.0 min.
The species entered for series [8] is Homo sapiens. Briefly: Selectivity ratio of inhibition of human liver Cathepsin L to inhibition of recombinant human Cathepsin S.
For series [9], the species on record is Homo sapiens. Put plainly: Selectivity ratio of inhibition of recombinant human Cathepsin K to inhibition of recombinant human Cathepsin S.
In series [10] the target is T2, Cathepsin K (Homo sapiens). Put plainly: Inhibition of recombinant human Cathepsin K expressed in baculovirus infected insect cells using Z-FR-AMC as substrate up to 100 uM preincubated for 15 mins followed by substrate addition and measured after 10 mins by fluorescence assay relative to control. The settings on record: time 25.0 min.

Structures are written as SMILES. Calls of active or inactive are those of the source. The calls are words filed in the database; no cut-off is given here.

T1 sequence (P25774 whole entry): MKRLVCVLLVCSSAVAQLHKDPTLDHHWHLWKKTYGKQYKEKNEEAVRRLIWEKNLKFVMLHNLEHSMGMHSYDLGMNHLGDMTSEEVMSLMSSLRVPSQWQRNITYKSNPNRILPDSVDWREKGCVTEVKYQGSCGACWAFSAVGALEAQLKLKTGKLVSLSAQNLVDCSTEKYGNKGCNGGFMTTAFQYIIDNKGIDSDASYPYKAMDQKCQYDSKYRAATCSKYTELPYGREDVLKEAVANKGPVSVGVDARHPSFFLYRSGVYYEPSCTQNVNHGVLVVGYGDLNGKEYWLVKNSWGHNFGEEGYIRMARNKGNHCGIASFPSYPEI
Procathepsin L (Homo sapiens), sequence (P07711 114-333 limits assumed): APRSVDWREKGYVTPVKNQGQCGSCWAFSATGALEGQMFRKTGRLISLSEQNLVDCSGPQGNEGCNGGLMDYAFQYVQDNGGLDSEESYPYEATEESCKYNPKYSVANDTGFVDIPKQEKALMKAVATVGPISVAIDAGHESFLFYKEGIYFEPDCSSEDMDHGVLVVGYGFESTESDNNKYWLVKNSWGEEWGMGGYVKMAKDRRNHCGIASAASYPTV

Regarding `N#CC1(NC(=O)[C@@H](Cc2ccccc2)CS(=O)(=O)N2CCN(c3ccccn3)CC2)CC1`, on Cathepsin S [1], the Ki – broadly, the equilibrium dissociation constant of an inhibitor or competing ligand from its target – turned out to be 290 nM.

For `N#CC1(NC(=O)[C@H](CS(=O)(=O)N2CCN(c3ccccn3)CC2)Nc2cccnc2)CC1`, in series [2], the Papp A→B at 2 h, 1 µM stood at 0.33 ×10⁻⁶ cm/s. Also, at Cathepsin S [1], the Ki worked out at 0.25 nM.

As to `N#CC1(NC(=O)[C@H](CS(=O)(=O)C[C@H]2CCC(=O)N2)N[C@@H](c2ccc(F)cc2)C(F)(F)F)CC1`, the Ki at Cathepsin S [1] was not above 100 nM.

Take `N#CC1(NC(=O)CCS(=O)(=O)N2CCN(c3ccccn3)CC2)CC1`: at Cathepsin S [1], the Ki worked out at 800 nM.

`N#CC1(NC(=O)[C@H](CS(=O)(=O)N2CCN(c3ccccn3)CC2)NC(=O)Cc2cccs2)CC1`: the 50% effective concentration (EC50) (as a rule, the concentration giving half of the maximal effect) on Cathepsin S [3] came out at 1100 nM. For the same compound, the Papp A→B at 2 h, 1 µM in series [2] turned out to be 0.4 ×10⁻⁶ cm/s. Further, the inhibition constant Ki at Cathepsin S [1] came to 0.2 nM.

`Cc1cc(CC(=O)N[C@@H](CS(=O)(=O)N2CCN(c3ccccn3)CC2)C(=O)NC2(C#N)CC2)on1`: the inhibition (in general, the change of the read-out against control, counted positive when it falls) in [4] was less than 26%; in [6], less than 16%; in [7], less than 8%. Also, the Selectivity ratio in the series filed under Homo sapiens [5], in the series listed under Homo sapiens [8] and in the series filed under Homo sapiens [9] was more than 30000 in each case. The inhibitory constant (Ki) on Cathepsin S [1] turned out to be 0.345 nM.

For `CNC(=O)CCS(=O)(=O)N1CCN(c2ccc3nncn3n2)CC1`, on Cathepsin S [1], the Ki was 700 nM. The inhibition result in series [10] was “inactive”.
